ChEMBL document CHEMBL3091329, “Discovery of tetrahydroisoquinoline-based CXCR4 antagonists” (ACS Med Chem Lett, 2013)

Columns and labels:
[1] = target: T1, C-X-C chemokine receptor type 4 (Homo sapiens, UniProt P61073); test: Antagonist activity at CXCR4 in human Chem-1 cells assessed as inhibition of SDF-1alpha-mediated calcium flux preincubated for 10 mins by FLIPR assay; type: functional, cell-based
[2] = Cytotoxicity against human MAGI-CCR5 cells assessed as cell viability after 2 to 6 days by MTS assay
[3] = target: T1, C-X-C chemokine receptor type 4; test: Ratio of IC50 for CXCR4 in human MAGI-CCR5 cells assessed as inhibition of HIV-1 3B entry to IC50 for CXCR4 in human Chem-1 cells assessed as inhibition of SDF-1alpha-mediated calcium flux; type: functional, cell-based
Summary of the method: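 Two IC50s taken as a ratio. The first is from blockade of HIV-1 IIIB attachment in CCR5/CXCR4-expressing HeLaCD4-LTR-β-gal (MAGI) cells, with cytotoxicity (TC50) assessed alongside. The second is from inhibition of CXCL12-induced Ca2+ flux/release in Chem-1 cells. Each assay was run in duplicate.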

T1 sequence (P61073 whole entry): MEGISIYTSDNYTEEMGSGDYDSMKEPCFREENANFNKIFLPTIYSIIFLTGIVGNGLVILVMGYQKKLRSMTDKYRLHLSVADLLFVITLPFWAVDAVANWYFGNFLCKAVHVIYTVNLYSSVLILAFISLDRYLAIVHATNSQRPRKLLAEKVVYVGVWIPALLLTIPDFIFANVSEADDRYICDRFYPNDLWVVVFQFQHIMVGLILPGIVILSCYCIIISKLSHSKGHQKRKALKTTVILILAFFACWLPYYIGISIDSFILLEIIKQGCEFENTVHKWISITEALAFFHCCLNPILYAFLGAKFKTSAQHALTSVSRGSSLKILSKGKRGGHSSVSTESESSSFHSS

SMILES | IC50 [1] [nM] | CC50 ([2]; magi-ccr5) [nM] | CC50 ([2]; MAGI-CCR5 cells) [nM] | Ratio IC50 [3]
NCCCCN(C[C@H]1Cc2ccccc2CN1Cc1cocn1)[C@H]1CCCc2cccnc21 | 490 | > 10000 | – | –
NC(=O)NCCCCN(C[C@H]1Cc2ccccc2CN1)[C@H]1CCCc2cccnc21 | 3 | > 10000 | – | –
CC(=O)NCCCCN(C[C@H]1Cc2ccccc2CN1)[C@H]1CCCc2cccnc21 | 4 | > 10000 | – | –
NCCCCN(C[C@H]1Cc2ccccc2CN1CC(=O)N1CCOCC1)[C@H]1CCCc2cccnc21 | 570 | > 10000 | – | –
NCCCCN(C[C@@H]1CCc2ccccc2N1)[C@H]1CCCc2cccnc21 | – | > 30000 | – | –
NCCCCN(C[C@H]1Cc2ccccc2CN1Cc1cccnc1)[C@H]1CCCc2cccnc21 | 350 | – | > 10000 | –
NCCCCN(C[C@@H]1NCCc2ccccc21)[C@H]1CCCc2cccnc21 | – | > 30000 | – | –
NCCCCN(C[C@H]1NCCc2ccccc21)[C@H]1CCCc2cccnc21 | – | > 30000 | – | –
CC(C)N1Cc2ccccc2C[C@@H]1CN(CCCCN)[C@H]1CCCc2cccnc21 | 140 | – | > 10000 | –
CN1Cc2ccccc2C[C@@H]1CN(CCCCN)[C@H]1CCCc2cccnc21 | 39 | > 10000 | – | –
NCCCCN(C[C@H]1CCc2ccccc2N1)[C@H]1CCCc2cccnc21 | – | > 30000 | – | –
CN(C)CCCCN(C[C@H]1Cc2ccccc2CN1)[C@H]1CCCc2cccnc21 | 8 | – | > 10000 | 2
NCCCCN(C[C@@H]1Cc2ccccc2CN1)[C@H]1CCCc2cccnc21 | – | – | > 10000 | –
CN(C)C(=O)NCCCCN(C[C@H]1Cc2ccccc2CN1)[C@H]1CCCc2cccnc21 | 180 | > 10000 | – | –
NCCCCN(C[C@H]1Cc2ccccc2CN1Cc1ccccn1)[C@H]1CCCc2cccnc21 | 56 | – | > 10000 | –
NCCCCN(C[C@H]1Cc2ccccc2CN1Cc1ccncc1)[C@H]1CCCc2cccnc21 | 660 | – | > 10000 | –
CC(C)NCCCCN(C[C@H]1Cc2ccccc2CN1)[C@H]1CCCc2cccnc21 | 7 | – | > 10000 | 2
